Test results from ChEMBL document CHEMBL1133105, “Antimalarial, antitrypanosomal, and antileishmanial activities and cytotoxicity of bis(9-amino-6-chloro-2-methoxyacridines): influence of the linker” (J Med Chem, 2000).

How the values were obtained:
[1] = system: Plasmodium falciparum; assay: In vitro sensitivity for Plasmodium falciparum FcB1R; assay type: functional, organism-based
Method in brief: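 Asynchronous P. falciparum cultures in human erythrocytes (0.5% parasitemia, 1% haematocrit) exposed to serially diluted drug for 24 h at 37 °C. [3H]hypoxanthine (0.5 µCi/well) then added for a further 24 h. Uptake compared with drug-free controls on the same plate. IC50 taken from the concentration–response curve, averaged over independent experiments. DMSO ≤0.1%.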

[2] = system: Plasmodium falciparum; assay: Inhibition of Plasmodium falciparum 3D7
[3] = system: Plasmodium falciparum; assay: Inhibition of Plasmodium falciparum FCR3
[4] = system: Plasmodium falciparum; assay: Inhibition of Plasmodium falciparum F32A
[5] = system: Plasmodium falciparum; assay: Inhibition of Plasmodium falciparum W2
[6] = system: Leishmania infantum; assay: In Vitro evaluation for the percentage of activity towards Leishmania infantum at 3.13 uM Concentration; Toxic upon mouse primary peritoneal macrophages; assay type: functional, organism-based
Method in brief: (§1)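 Starch-stimulated mouse peritoneal macrophages, 30 000/well, infected after 24 h with spleen-derived L. infantum amastigotes (10:1) together with 2-fold drug dilutions (12.5–1.56 µM). Incubated 7 days at 37 °C, 5% CO2. Wright-stained slides scored microscopically as % reduction of total parasite load or of infected macrophages. Uninfected treated cultures judged microscopically for macrophage toxicity.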

[7] = system: Trypanosoma cruzi; assay: In Vitro evaluation for the percentage of activity towards Trypanosoma cruzi at 6.25 uM Concentration; Toxic upon mouse primary peritoneal macrophages; assay type: functional, organism-based
Method in brief: (§2)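 Mouse peritoneal macrophages, 30 000/well, infected after 24 h with about 100 000 T. cruzi trypomastigotes per well plus 2-fold drug dilutions (12.5–1.56 µM). Incubated 4 days at 37 °C, 5% CO2. Methanol-fixed, Giemsa-stained and scored microscopically as % reduction of total parasite load (free trypomastigotes plus intracellular amastigotes) versus untreated controls.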

[8] = system: Trypanosoma brucei; assay: In Vitro evaluation for the percentage of activity towards Trypanosoma brucei at 12.5 uM Concentration; Toxic upon mouse primary peritoneal macrophages; assay type: functional, organism-based
Method in brief: (§3)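 Bloodstream-form T. brucei in HMI-9 medium, 10 000 parasites/well, exposed to 12.5, 6.25, 3.13 and 1.56 µM drug for 4 days. Read-out is % inhibition of parasite multiplication. Macrophage toxicity judged on mouse primary peritoneal macrophages.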

[9] = system: MRC5; assay: Cytotoxicity on MRC-5 cells at 6.25 uM; assay type: functional; conditions: Homo sapiens
Method in brief: (§4)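 MRC-5 human diploid embryonic lung cells seeded at 5 000/well, washed after 24 h, then given 2-fold drug dilutions (25, 12.5, 6.25, 3.13 µM) in RPMI + 5% FCS, final DMSO below 0.5%. Incubated 7 days at 37 °C, 5% CO2. MTT colorimetric read-out, scored as % reduction of absorbance at 540 nm versus untreated controls.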

[10] = system: MRC5; assay: Cytotoxicity on MRC-5 cells at 12.5 uM; assay type: functional; conditions: Homo sapiens; method in brief: as §4
[11] = system: MRC5; assay: Cytotoxicity on MRC-5 cells at 3.13 uM; assay type: functional; conditions: Homo sapiens; method in brief: as §4
[12] = system: Trypanosoma cruzi; assay: Percentage of activity against Trypanosoma cruzi at 1.56 uM; assay type: functional; method in brief: as §2
[13] = system: Trypanosoma cruzi; assay: Percentage of activity against Trypanosoma cruzi at 12.5 uM; Toxic upon mouse primary peritoneal macrophages; assay type: functional, organism-based; method in brief: as §2
[14] = system: Leishmania infantum; assay: Percentage of activity against Leishmania infantum at 12.5 uM Concentration; Toxic upon mouse primary peritoneal macrophages; assay type: functional, organism-based; method in brief: as §1
[15] = system: Leishmania infantum; assay: In Vitro evaluation for the percentage of activity towards Leishmania infantum at 1.56 uM Concentration; Toxic upon mouse primary peritoneal macrophages; assay type: functional, organism-based; method in brief: as §1
[16] = system: Trypanosoma cruzi; assay: In Vitro evaluation for the percentage of activity towards Trypanosoma cruzi at 3.13 uM Concentration; Toxic upon mouse primary peritoneal macrophages; assay type: functional, organism-based; method in brief: as §2
[17] = system: Leishmania infantum; assay: Percentage of activity against Leishmania infantum at 6.25 uM; Toxic upon mouse primary peritoneal macrophages; assay type: functional, organism-based; method in brief: as §1
[18] = system: Trypanosoma brucei; assay: Percentage of activity against Trypanosoma brucei at 3.13 uM; assay type: functional; method in brief: as §3
[19] = system: Trypanosoma brucei; assay: Percentage of activity against Trypanosoma brucei at 6.25 uM; assay type: functional; method in brief: as §3
[20] = system: Trypanosoma brucei; assay: Percentage of activity against Trypanosoma brucei at 1.56 uM; assay type: functional; method in brief: as §3
[21] = system: MRC5; assay: Cytotoxicity on MRC-5 cells at 25 uM; assay type: functional; conditions: Homo sapiens; method in brief: as §4
[22] = system: MRC5; assay: In Vitro cytotoxicity on MRC-5 cells; assay type: functional; conditions: Homo sapiens; method in brief: as §4
[23] = system: Trypanosoma cruzi; assay: In Vitro evaluation for the percentage of activity towards Trypanosoma cruzi at 1.56 uM Concentration; Toxic upon mouse primary peritoneal macrophages; assay type: functional; method in brief: as §2
[24] = system: Trypanosoma brucei; assay: Percentage of activity against Trypanosoma brucei at 12.5 uM; assay type: functional; method in brief: as §3
[25] = system: Trypanosoma cruzi; assay: Percentage of activity against Trypanosoma cruzi at 3.13 uM; assay type: functional; method in brief: as §2
[26] = system: Plasmodium falciparum; assay: Parasite growth inhibition against Plasmodium falciparum K1; assay type: functional, organism-based
Method in brief: (§5)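 Asynchronous cultures of each strain on human erythrocytes (0.5% parasitemia, 1% final hematocrit) were exposed to serially diluted drug for 24 h at 37 °C. Then 0.5 µCi [3H]hypoxanthine per well was added for 24 h. Incorporation was compared with a drug-free control on the same plate. IC50 was taken from the concentration-response curve as the mean of several independent experiments. DMSO was at most 0.1%.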

[27] = system: Trypanosoma cruzi; assay: Percentage of activity against Trypanosoma cruzi at 12.5 uM; assay type: functional; method in brief: as §2
[28] = system: Leishmania infantum; assay: In Vitro evaluation for the percentage of activity towards Leishmania infantum at 12.5 uM Concentration; assay type: functional; method in brief: as §1
[29] = system: Trypanosoma cruzi; assay: Percentage of activity against Trypanosoma cruzi at 6.25 uM Concentration; assay type: functional; method in brief: as §2
[30] = system: Leishmania infantum; assay: Percentage of activity against Leishmania infantum at 3.13 uM; assay type: functional; method in brief: as §1
[31] = system: Plasmodium falciparum; assay: Parasite growth inhibition against Plasmodium falciparum W2; assay type: functional, organism-based; method in brief: as §5
[32] = system: Plasmodium falciparum; assay: Parasite growth inhibition against Plasmodium falciparum FCR3; assay type: functional, organism-based; method in brief: as §5
[33] = system: Plasmodium falciparum; assay: Parasite growth inhibition against Plasmodium falciparum F32A; assay type: functional, organism-based; method in brief: as §5
[34] = system: Plasmodium falciparum; assay: Growth inhibition of chloroquine-sensitive Plasmodium falciparum 3D7
[35] = system: Plasmodium falciparum; assay: Parasite growth inhibition against Plasmodium falciparum GP1; assay type: functional, organism-based; method in brief: as §5
[36] = system: Leishmania infantum; assay: Percentage of activity against Leishmania infantum 6.25 uM; assay type: functional; method in brief: as §1
[37] = system: Leishmania infantum; assay: Percentage of activity against Leishmania infantum at 1.56 uM; assay type: functional; method in brief: as §1
[38] = system: Plasmodium falciparum; assay: Parasite growth inhibition against Plasmodium falciparum FCM29; assay type: functional, organism-based; method in brief: as §5

Structure (SMILES): OC(c1cc(C(F)(F)F)nc2c(C(F)(F)F)cccc12)C1CCCCN1 (stereo not given) [MEFLOQUINE]
- IC50 [1]: 6.9 nM
- IC50 [2]: 40 nM
- IC50 [3]: 36 nM
- IC50 [4]: 62 nM
- IC50 [5]: 30 nM

Structure (SMILES): COc1ccc2nc3cc(Cl)ccc3c(NCCCN(CCCNc3c4ccc(Cl)cc4nc4ccc(OC)cc34)C(=O)CCN3CCCC3)c2c1
- IC50 [1]: 91 nM
- Cytotoxicity [6]: Toxic
- Cytotoxicity [7]: Toxic
- Cytotoxicity [8]: Toxic
- cytotoxicity at 6.25 µM [9]: 39%
- cytotoxicity at 12.5 µM [10]: 65%
- cytotoxicity at 3.13 µM [11]: 37%
- Parasite load reduction [12]: 0%
- Cytotoxicity [13]: Toxic
- Cytotoxicity [14]: Toxic
- Cytotoxicity [15]: Toxic
- Cytotoxicity [16]: Toxic
- Cytotoxicity [17]: Toxic
- Parasite growth inhibition [18]: 100%
- Inhibition of parasite multiplication [19]: 100%
- Percent inhibition of parasite multiplication [20]: 100%
- cytotoxicity at 25 µM [21]: 76%

Structure (SMILES): O=C(Cn1ccnc1[N+](=O)[O-])NCc1ccccc1 [BENZNIDAZOLE]
- CC50 [22]: > 50 µM

Structure (SMILES): COc1ccc2nc3cc(Cl)ccc3c(NCCCCNCCCNc3c4ccc(Cl)cc4nc4ccc(OC)cc34)c2c1
- IC50 [1]: 61 nM
- Cytotoxicity [6]: Toxic
- Cytotoxicity [7]: Toxic
- cytotoxicity at 6.25 µM [9]: 100%
- cytotoxicity at 12.5 µM [10]: 100%
- cytotoxicity at 3.13 µM [11]: 100%
- Cytotoxicity [13]: Toxic
- Cytotoxicity [23]: Toxic
- Cytotoxicity [14]: Toxic
- Cytotoxicity [15]: Toxic
- Cytotoxicity [16]: Toxic
- Cytotoxicity [17]: Toxic
- Parasite growth inhibition [18]: 100%
- Inhibition of parasite multiplication [19]: 100%
- Percent inhibition of parasite multiplication [20]: 100%
- cytotoxicity at 25 µM [21]: 100%
- Inhibition of parasite multiplication [24]: 100%

Structure (SMILES): COc1ccc2nc3cc(Cl)ccc3c(NCCNCCNc3c4ccc(Cl)cc4nc4ccc(OC)cc34)c2c1
- IC50 [1]: 63 nM
- Cytotoxicity [6]: Toxic
- Cytotoxicity [7]: Toxic
- cytotoxicity at 6.25 µM [9]: 100%
- cytotoxicity at 12.5 µM [10]: 100%
- cytotoxicity at 3.13 µM [11]: 100%
- Cytotoxicity [13]: Toxic
- Cytotoxicity [23]: Toxic
- Cytotoxicity [14]: Toxic
- Cytotoxicity [15]: Toxic
- Cytotoxicity [16]: Toxic
- Cytotoxicity [17]: Toxic
- Parasite growth inhibition [18]: 100%
- Inhibition of parasite multiplication [19]: 100%
- Percent inhibition of parasite multiplication [20]: 100%
- cytotoxicity at 25 µM [21]: 100%
- Inhibition of parasite multiplication [24]: 100%

Structure (SMILES): COc1ccc2nc3cc(Cl)ccc3c(NCCCN3CCN(CCCNc4c5ccc(Cl)cc5nc5ccc(OC)cc45)CC3)c2c1
- IC50 [1]: 17 nM
- Reduction of T. cruzi parasite load [25]: 0%
- IC50 [26]: 16 nM
- T. cruzi parasite load reduction [27]: 0%
- cytotoxicity at 6.25 µM [9]: 0%
- cytotoxicity at 12.5 µM [10]: 0%
- Percent inhibition of Leishmania infantum [28]: 0%
- cytotoxicity at 3.13 µM [11]: 0%
- Reduction of T. cruzi parasite load [29]: 0%
- Percent antileishmanial activity (reduction of parasite load) [30]: 0%
- IC50 [31]: 12 nM
- IC50 [32]: 18 nM
- IC50 [33]: 8 nM
- IC50 [34]: 13 nM
- Parasite growth inhibition [18]: 80%
- Inhibition of parasite multiplication [19]: 90%
- IC50 [35]: 11 nM
- Antileishmanial activity (% reduction of parasite load) [36]: 0%
- Percent inhibition of parasite multiplication [20]: 60%
- cytotoxicity at 25 µM [21]: 0%
- Antileishmanial activity (% reduction of parasite load) [37]: 0%
- IC50 [38]: 13 nM
- Inhibition of parasite multiplication [24]: 100%
